Experimental findings from ChEMBL document CHEMBL2346532, “Design, synthesis and potent cytotoxic activity of novel podophyllotoxin derivatives” (Bioorg Med Chem, 2013) are described below.

SMILES strings stand for the structures. Where only a bound is given, the exact number is not on record here.

Assay [1] concerns KB. The assay can be described thus: Ratio of etoposide IC50 to compound IC50 for human KB cells. The class given is functional.
Assay [2] concerns KB. The assay is described as follows: Cytotoxicity against human KB cells after 72 hrs by SRB assay. The format is functional, cell-based. An outline of the steps:
(§1)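 Cells seeded at 3–5 × 10³ per well in RPMI-1640 with 10% FBS containing a range of sample concentrations, exposed 72 h. Attached cells fixed in cold 50% trichloroacetic acid for 30 min, stained with 0.04% sulforhodamine B for 30 min, bound dye dissolved in 10 mM Tris base, absorbance read at 515 nm. Run in triplicate. KBvin is a vincristine-selected multidrug-resistant KB subline.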
In general terms: The SRB assay estimates cell density from bound dye.

For assay [3], the system named is DU-145. The assay can be described thus: Cytotoxicity against human DU145 cells after 72 hrs by SRB assay. The conditions noted are these: DU-145, 72 h. The format is functional, cell-based. An outline of the steps: as §1
For assay [4], the system named is A549. The assay can be described thus: Cytotoxicity against human A549 cells after 72 hrs by SRB assay. The class given is functional, cell-based. Conditions: A549, 72 h. An outline of the steps:
as §1

For assay [5], the system named is A549. The assay can be described thus: Ratio of etoposide IC50 to compound IC50 for human A549 cells. The format is functional.
Assay [6] is described as follows: Cytotoxicity against human KBVIN cells after 72 hrs by SRB assay. The format is functional, cell-based. An outline of the steps: as §1
The subject of assay [7] is DU-145. The assay is described as follows: Ratio of etoposide IC50 to compound IC50 for human DU145 cells. The format is functional.
Assay [8] can be described thus: Ratio of etoposide IC50 to compound IC50 for human KBVIN cells. The format is functional.

The IC50 is the concentration that gives 50% inhibition. Consider `COc1cc([C@@H]2c3cc4c(cc3[C@@H](NC(=S)NC(=O)c3ccccc3)[C@H]3COC(=O)[C@H]23)OCO4)cc(OC)c1OC`, for which the “Ratio IC50” value (in the assay with KB [1]; with A549 [5]; in the assay with DU-145 [7]; in assay [8]) was 20 in each case. Further, the IC50 amounted to 0.9 µM in the assay on KB [2], 0.97 µM in the assay with DU-145 [3], 1.13 µM with A549 [4] and 0.81 µM in assay [6].

Regarding `COc1cc([C@@H]2c3cc4c(cc3[C@@H](NC(=S)NC(=O)c3cccnc3)[C@H]3COC(=O)[C@H]23)OCO4)cc(OC)c1OC`, the IC50 with KB [2] was determined as 14.2 µM; in the assay with DU-145 [3], 11.4 µM; in the assay on A549 [4], 15.5 µM; in assay [6] it was 16.8 µM.

For `COc1cc([C@@H]2c3cc4c(cc3[C@@H](NC(=S)NC(=O)c3ccc5ccccc5c3)[C@H]3COC(=O)[C@H]23)OCO4)cc(OC)c1O`, the IC50 with KB [2] is 7.23 µM; in the assay with DU-145 [3], 6.55 µM; in the assay with A549 [4], 11.8 µM; in assay [6], 10.3 µM.

In the case of `COc1cc([C@@H]2c3cc4c(cc3[C@@H](NC(=S)NC(=O)c3ccc([N+](=O)[O-])cc3)[C@H]3COC(=O)[C@H]23)OCO4)cc(OC)c1OC`, the IC50 with KB [2] was determined as 1.33 µM; in the assay on DU-145 [3] it was 1.57 µM; in the assay with A549 [4] it was 2.06 µM; in assay [6] it was 1.65 µM.

For `COc1cc([C@@H]2c3cc4c(cc3[C@@H](NC(=S)NC(=O)c3ccc(Cl)cc3)[C@H]3COC(=O)[C@H]23)OCO4)cc(OC)c1O`, the IC50 (in the assay on KB [2]; with DU-145 [3]; with A549 [4]; in assay [6]) was over 20 µM throughout.

Take `COc1cc([C@@H]2c3cc4c(cc3[C@@H](O[C@@H]3O[C@@H]5CO[C@@H](C)O[C@H]5[C@H](O)[C@H]3O)[C@H]3COC(=O)[C@H]23)OCO4)cc(OC)c1O` [ETOPOSIDE]: the IC50 is 3.88 µM with KB [2], 2.03 µM in the assay on DU-145 [3], 2.58 µM in the assay with A549 [4] and over 20 µM in assay [6].

For the compound `COc1cc([C@@H]2c3cc4c(cc3[C@@H](NC(=S)NC(=O)C3CCCCC3)[C@H]3COC(=O)[C@H]23)OCO4)cc(OC)c1OC`, the “Ratio IC50” value (with KB [1]; with A549 [5]; in the assay with DU-145 [7]; in assay [8]) was 20 in each case. Besides, the IC50 with KB [2] came out at 0.32 µM; in the assay on DU-145 [3] it was 0.17 µM; with A549 [4], 0.19 µM; in assay [6], 0.098 µM.

As for `COc1cc([C@@H]2c3cc4c(cc3[C@@H](NC(=S)NC(=O)c3ccc5ccccc5c3)[C@H]3COC(=O)[C@H]23)OCO4)cc(OC)c1OC`, the “Ratio IC50” value (in the assay on KB [1]; in the assay with A549 [5]; in the assay on DU-145 [7]; in assay [8]) was 20 throughout. For the same compound, the IC50 worked out at 0.12 µM with KB [2], 0.099 µM in the assay on DU-145 [3], 0.11 µM with A549 [4] and 0.13 µM in assay [6].

For the compound `COc1cc([C@@H]2c3cc4c(cc3[C@@H](NC(=S)NC(=O)c3cccnc3Cl)[C@H]3COC(=O)[C@H]23)OCO4)cc(OC)c1OC`, the IC50 (in the assay with KB [2]; in the assay on DU-145 [3]; with A549 [4]; in assay [6]) was over 20 µM throughout.

With `COc1cc([C@@H]2c3cc4c(cc3[C@@H](NC(=S)NC(=O)c3cccs3)[C@H]3COC(=O)[C@H]23)OCO4)cc(OC)c1OC`, the IC50 in the assay with KB [2] was 11.6 µM; with DU-145 [3] it was 11.2 µM; in the assay on A549 [4], 12.3 µM; in assay [6] it was 12.5 µM.

Consider `COc1cc([C@@H]2c3cc4c(cc3[C@@H](NC(=S)NC(=O)c3ccco3)[C@H]3COC(=O)[C@H]23)OCO4)cc(OC)c1O`, for which the IC50 was 8.74 µM in the assay on KB [2], 8.49 µM in the assay with DU-145 [3], 13.7 µM in the assay on A549 [4] and 9.46 µM in assay [6].

For the compound `COc1cc([C@@H]2c3cc4c(cc3[C@@H](NC(=S)NC(=O)c3ccco3)[C@H]3COC(=O)[C@H]23)OCO4)cc(OC)c1OC`, the IC50 (with KB [2]; in the assay on DU-145 [3]; in the assay with A549 [4]; in assay [6]) was over 20 µM in each case.

Take `COc1cc([C@@H]2c3cc4c(cc3[C@@H](NC(=S)NC(C)=O)[C@H]3COC(=O)[C@H]23)OCO4)cc(OC)c1OC`: the IC50 with KB [2] came out at 13.4 µM; in the assay on DU-145 [3] it was 12.3 µM; with A549 [4] it was 13.1 µM; in assay [6], 13.6 µM.

For the compound `COc1cc([C@@H]2c3cc4c(cc3[C@@H](NC(=S)NC(=O)c3cccs3)[C@H]3COC(=O)[C@H]23)OCO4)cc(OC)c1O`, the IC50 in the assay on KB [2] was found to be 8.4 µM; in the assay on DU-145 [3], 7.34 µM; in the assay with A549 [4], 9.82 µM; in assay [6] it was 9.24 µM.

Turning to `COc1cc([C@@H]2c3cc4c(cc3[C@@H](NC(=S)NC(=O)c3ccccc3)[C@H]3COC(=O)[C@H]23)OCO4)cc(OC)c1O`, the IC50 with KB [2] was found to be 8.96 µM; in the assay with DU-145 [3], 9.88 µM; with A549 [4] it was 12 µM; in assay [6], 9.93 µM.

`COc1cc([C@@H]2c3cc4c(cc3[C@@H](NC(=S)NC(=O)c3ccc(C)cc3)[C@H]3COC(=O)[C@H]23)OCO4)cc(OC)c1OC`: the IC50 with KB [2] is 10.5 µM; with DU-145 [3], 10.5 µM; with A549 [4], 11.3 µM; in assay [6], 12.2 µM.

Regarding `COc1cc([C@@H]2c3cc4c(cc3[C@@H](NC(=S)NC(=O)c3cnccc3Cl)[C@H]3COC(=O)[C@H]23)OCO4)cc(OC)c1OC`, the IC50 (in the assay on KB [2]; in the assay on DU-145 [3]; in the assay on A549 [4]; in assay [6]) was over 20 µM throughout.

Regarding `COc1cc([C@@H]2c3cc4c(cc3[C@@H](NC(=S)NC(=O)c3cncc(Br)c3)[C@H]3COC(=O)[C@H]23)OCO4)cc(OC)c1OC`, the IC50 (in the assay with KB [2]; with DU-145 [3]; in the assay on A549 [4]; in assay [6]) was over 20 µM throughout.

With `COc1cc([C@@H]2c3cc4c(cc3[C@@H](NC(=S)NC(=O)c3ccc(F)cc3)[C@H]3COC(=O)[C@H]23)OCO4)cc(OC)c1OC`, the IC50 with KB [2] worked out at 1.44 µM; in the assay on DU-145 [3] it was 1.15 µM; in the assay with A549 [4] it was 1.37 µM; in assay [6], 1.38 µM.

Regarding `COc1cc([C@@H]2c3cc4c(cc3[C@@H](NC(=S)NC(=O)c3ccc(Cl)cc3)[C@H]3COC(=O)[C@H]23)OCO4)cc(OC)c1OC`, the IC50 in the assay on KB [2] stood at 1.2 µM; in the assay with DU-145 [3], 1.16 µM; in the assay with A549 [4], 1.62 µM; in assay [6], 2.01 µM.

On to `COc1cc([C@@H]2c3cc4c(cc3[C@@H](NC(=S)NC(=O)c3cccc([N+](=O)[O-])c3)[C@H]3COC(=O)[C@H]23)OCO4)cc(OC)c1OC`, for which the IC50 with KB [2] is 9.27 µM; in the assay with DU-145 [3], 9.82 µM; in the assay with A549 [4], 10.3 µM; in assay [6] it was 9.86 µM.
